Shown are actives, neighbours in structure and some others; about 1.9% of the full set was active somewhere.
TbHK1 inh – T. brucei hexokinase 1 inhibition | inhibition, % at 10 µM | hit rate 0.11% among 220,000 | recombinant TbHK1, G6PDH-coupled NADH A340;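 active means inhibition of 50% or more in the single-dose primary screen; inactive means inhibition below 50%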
RanGTP-Imp inh – disruptors of Ran-importin-beta complex formation – biochemical, FRET, CFP-Ran, YFP-importin-beta, homogeneous, primary screen; cell-free CFP-Ran/YFP-importin-beta FRET ratio; hit rate 1.1% among 300,000; inhibition, % (concentration not given with the values);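 active means more than half of the replicate wells show a fall in the fluorescence ratio signal beyond about 16%, limit read from the data, passing the limit was not always enough; inconclusive means exactly half of the replicate wells pass the set limit; inactive means fewer than half of replicates pass the limit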;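 further: 0% = DMSO wells and 100% = Ran loaded with GDP instead of GTP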
Runt-CBFb FRET – inhibitors of human RUNX1 Runt domain binding to CBFb; Cerulean-Runt/Venus-CBFb FRET ratio 530/480, 1 h; Q01196+Q13951; hit rate 0.46% among 220,000; AID 1496; inhibition, % at 20 µM;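 active means inhibition over about 50% at 20 µM in the single-dose screen, limit read from the data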;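 further: 0% = DMSO wells and 100% = excess unlabeled CBFb competitor control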
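Measured by: fluorescence energy transfer, 422 nm excitation, 530/480 nm emission; test system: Cerulean-tagged RUNX1 Runt domain (FRET donor) fusion protein; buffer or medium: Tris pH 7.5 buffer with BSA; compound: one dose, 20 µM compound, 1% DMSO; times: two 1 h room-temperature incubations shielded from light; benchmarks: unlabeled CBFb 5 µM, positive control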
Runt-SMMHC FRET – Runt domain-CBFb-SMMHC interaction inhibition; Cerulean-Runt/Venus-CBFb-SMMHC FRET ratio 530/480, 1 h; hit rate 0.74% among 220,000; inhibition, % at 20 µM; AID 1434;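 active means mean inhibition across duplicate retests at 20 µM reaching about 50%, limit read from the data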;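 further: 0% = DMSO wells and 100% = wells with excess untagged CBFb-SMMHC; inhibitors lower the FRET ratio by blocking Runt binding to CBFb-SMMHC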
Hck-Nef inh – inhibitors of human Hck kinase activated by Nef | P08631 | Recombinant Hck-YEEI plus Nef, Z-Lyte FRET kinase assay | inhibition, % at 20 µM | hit rate 0.68% among 220,000;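 active means Hck-Nef kinase inhibition above about 50%, limit read from the data; inactive means inhibition below that limit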;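 further: 0% = DMSO with Hck plus Nef and 100% = Hck alone without Nef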
Target sequence (P08631 whole entry, looked up): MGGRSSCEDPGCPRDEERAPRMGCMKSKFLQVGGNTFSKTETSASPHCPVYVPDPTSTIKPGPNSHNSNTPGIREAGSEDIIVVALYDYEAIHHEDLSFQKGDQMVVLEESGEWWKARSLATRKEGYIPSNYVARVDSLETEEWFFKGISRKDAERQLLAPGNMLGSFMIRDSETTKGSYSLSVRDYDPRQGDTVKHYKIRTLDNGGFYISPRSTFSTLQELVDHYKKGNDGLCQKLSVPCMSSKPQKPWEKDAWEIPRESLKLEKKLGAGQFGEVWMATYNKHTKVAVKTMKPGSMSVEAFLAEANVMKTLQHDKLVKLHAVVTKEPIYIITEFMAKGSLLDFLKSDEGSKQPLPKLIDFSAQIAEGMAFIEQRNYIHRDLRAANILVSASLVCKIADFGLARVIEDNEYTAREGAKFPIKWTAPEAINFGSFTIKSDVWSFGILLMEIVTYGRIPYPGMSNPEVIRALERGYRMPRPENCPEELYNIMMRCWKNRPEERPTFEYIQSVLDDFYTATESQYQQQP
Starred values were filed as active, the others as inactive; ? = inconclusive; / = not tested or not shown; ! = not confirmed by another sample.

SMILES | TbHK1 inh | RanGTP-Imp inh | Runt-CBFb FRET | Runt-SMMHC FRET | Hck-Nef inh
O=C1C/C(=C\c2c(F)cccc2Cl)N2CCC1CC2 | 8 | 53* | -1 | -5 | 13
COc1ccccc1-[n+]1c(C)cc(/C=C2\Sc3ccccc3N2C)cc1C | 9 | 1 | 6 | 63* | -32
CCOc1ccc(C2C(C#N)=C(N)SC(N)=C2C#N)cc1OCC | / | 33* | 12 | 27 | /
COc1cc(-c2onc3ccc(Br)cc23)cc(OC)c1OC | -6 | 10 | 67* | 111* | 22
CSc1nc2c(cnn2-c2ccccc2)c(=O)n1N | 1 | 1 | 1 | 3 | 28
COc1ccc2nc(-c3ccco3)c(-c3ccco3)nc2c1 | -12 | 54* | 6 | -22 | 1
Cc1ccnc(NC(=O)CCC(=O)N(CC(=O)NCc2ccc(F)cc2)Cc2ccccc2)c1 | / | 0 | / | / | /
CC1=C(C(=O)OCc2ccccc2)C(c2cccc(F)c2)NC(=O)N1 (centres undefined) | / | 3 | / | / | /
CCOCCCn1c(=NC(C)=O)c(C#N)cc2c(=O)n3ccccc3nc21 | -22 | 123* | 28 | 88* | 96*
O=c1[nH]c2ccccc2nc1/C=C/c1ccc(Cl)cc1 | -3 | 23* | -32 | 37 | 21
COc1ccc(C2C3=C(CC(C)(C)CC3=O)Nc3c2c(=O)n(C)c(=O)n3C)cc1OC (centres undefined) | -6 | 5 | 63* | 107* | 6
CC(C)COC(=O)C(C#N)c1nc2ccccc2nc1N1CCN(Cc2ccccc2)CC1 (centres undefined) | -6 | ? | 27 | 53 | -2
COc1ccccc1C1NC(=O)NC(C)=C1C(=O)OC1CCC(C)CC1 (centres undefined) | / | 5 | / | / | /
COc1ccc(NS(=O)(=O)c2cc(N/C(=N\S(=O)(=O)c3ccccc3)c3ccc(F)cc3)ccc2Cl)cc1 | 14 | 0 | -7 | 0 | 3
Cc1cc(C)c2nc3nc(C)c(C)cc3c(N)c2c1 | 1 | 14 | 19 | 92* | 7
CC(=O)c1sc(N/N=C\c2c(O)ccc3ccccc23)nc1C | / | -29 | / | / | /
CCN(CC)c1ccc2cc(-c3nc4ccccc4n3C)c(=O)oc2c1 | -4 | 126* | 12 | 61* | 9
Cc1ccc(S(=O)(=O)Nc2cccc(Cl)c2)cc1NC(=O)c1cccnc1 | 3 | 62* | -1 | 1 | 24
CCN(CC)c1ccc(NC(=O)COc2ccc(C#N)cc2)cc1S(=O)(=O)Nc1ccc(OC)cc1 | 3 | 0 | 0 | 2 | -22
COc1ccc(CCn2c(=N)c(C(=O)NCC3CCCO3)cc3c(=O)n4ccccc4nc32)cc1 (centres undefined) | / | 0 | / | / | /
COc1cccc(C(=O)Nc2sc3c(c2C#N)CCN(C(C)=O)C3)c1 | -16 | / | 21 | 51* | 26
Cc1cccc(NC(=O)CSCC(=O)N(C)Cc2c(F)cccc2Cl)c1 | / | -3 | / | / | /
O=[N+]([O-])c1ccc(O)c(N=Cc2sc3ccccc3c2O)c1 | -3 | 38* | 16 | 48 | 3
CCCCc1c(O)c2cccc3c2n(c1=O)CCC3 | / | -6 | / | / | /
CCN(CC)c1ccc2cc(C(=O)NCc3ccc(F)cc3)c(=N)oc2c1 | / | 99* | / | / | /
SMILES | TbHK1 inh | RanGTP-Imp inh | Runt-CBFb FRET | Runt-SMMHC FRET | Hck-Nef inh
CN(C)C1(CNC(=O)C2CCC(=O)N(CCc3ccc(Cl)cc3)C2)CCCCC1 (centres undefined) | / | 1 | / | / | /
O=C(O)c1ccc(N/N=C/C=C/c2ccccc2)cc1 | -18 | 85* | 20 | 21 | 26
COc1ccccc1C(=O)COC(=O)c1cc(=O)[nH]c2ccccc12 | / | 3 | / | / | /
CCC(C)N(C(=O)COC(=O)c1ccccc1SCC(=O)N1CCCC1)C1CCS(=O)(=O)C1 (centres undefined) | / | 2 | / | / | /
N=c1c(C(=O)NCc2ccco2)cc2c(=O)n3ccccc3nc2n1CCc1ccccc1 | -17 | 130* | 12 | 38 | 1
Cc1cccn2c(=O)c(C=O)c(Cl)nc12 | -19 | ? | 4 | 0 | 0
c1ccc2nc3c(nc2c1)c1ccccc1n3CCN1CCOCC1 | -23 | ? | -4 | -8 | 6
Cc1ccc(C2CC(c3ccc(Br)cc3)=NN2C(=O)CSC2=NN3CCCC(=O)N=C3S2)cc1 (centres undefined) | / | 2 | / | / | /
OCCN(CCO)c1ncnc2c1sc1nc(N3CCOCC3)c3c(c12)CCCC3 | -34 | 1 | 0 | -5 | 1
COC(=O)c1c(N(S(C)(=O)=O)S(C)(=O)=O)sc2c1CCN(c1ncc(C(F)(F)F)cc1Cl)C2 | -13 | 2 | 65* | 79* | 1
Cc1ccc(O)c(C(=O)c2cc(C#N)c(=O)n(-c3nccs3)c2)c1 | -1 | 0 | -64 | -79 | 26
COC(=O)c1c(/N=C/N(C)C)sc2c1CCN(c1ncc(C(F)(F)F)cc1Cl)C2 | -11 | 9 | 5 | 58* | 25
COC(=O)C1=C(NC(=O)c2cccs2)CCS1 | 66* | / | 7 | 1 | 7
CCOC(=O)/C(C#N)=C\c1ccc(N2CCN(C/C=C/c3ccccc3)CC2)cc1 | -3 | 91* | -118 | -65 | 4
Cc1cccc(N2CSC3=C(C#N)C(c4ccc(C)o4)CC(=O)N3C2)c1 (centres undefined) | 0 | -6 | 23 | 19 | 80*
O=C(O)c1ccc(C=C(c2nc3ccccc3s2)c2nc3ccccc3s2)cc1 | -8 | -1 | -6 | -2 | 21
N#C/C(=C\c1c(N2CCCCCC2)nc2ccccn2c1=O)C(=O)NC1CCS(=O)(=O)C1 (centres undefined) | -9 | 0 | 4 | 82* | 6
COc1cccc(NC(=S)N(CCCN2CCOCC2)C(C)c2cc3ccccc3o2)c1 (centres undefined) | -1 | 0 | -1 | 1 | 23
CCOCCCn1c(=N)c(C(=O)Nc2cc(C)on2)cc2c(=O)n3ccccc3nc21 | -2 | / | / | / | 68*
O=C(Nc1ccc(Oc2ccc(C(=O)O)c(C(=O)O)c2)cc1)c1cccs1 | 0 | -1 | 0 | -4 | 19
